# Test results: BindingDB's records for doi:10.1016/s0960-894x(03)00042-8 (Merck Frosst Centre For Therapeutic Research, 2003)
# Molecular target: Prostaglandin E2 receptor EP4 subtype (Homo sapiens, UniProt P35408)
# Assay: Binding affinity towards EP4 receptor expressed in HEK293 ebna cells recombinantly expressing the corresponding human prostanoid cDNAs
# Summary of the method: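 Competition binding used membrane preparations, not intact cells, from HEK293ebna cells expressing each recombinant human prostanoid receptor cDNA.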
# Prostaglandin E2 receptor EP4 subtype, sequence (P35408 whole entry): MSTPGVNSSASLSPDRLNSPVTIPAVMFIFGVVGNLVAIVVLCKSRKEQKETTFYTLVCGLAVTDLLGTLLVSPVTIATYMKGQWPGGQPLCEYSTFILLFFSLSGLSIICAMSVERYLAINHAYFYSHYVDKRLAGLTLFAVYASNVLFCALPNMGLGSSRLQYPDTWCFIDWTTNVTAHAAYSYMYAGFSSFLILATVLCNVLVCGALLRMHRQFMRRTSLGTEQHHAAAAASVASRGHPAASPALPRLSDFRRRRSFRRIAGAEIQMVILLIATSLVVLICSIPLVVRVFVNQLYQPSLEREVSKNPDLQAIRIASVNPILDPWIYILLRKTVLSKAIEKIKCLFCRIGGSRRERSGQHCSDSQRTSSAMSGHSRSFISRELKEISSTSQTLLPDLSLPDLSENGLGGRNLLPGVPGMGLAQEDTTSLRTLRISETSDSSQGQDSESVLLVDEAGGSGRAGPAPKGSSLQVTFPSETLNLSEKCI
smiles,measurement,value
O=C1CC[C@H](/C=C/[C@H](O)Cc2ccccc2)N1CCCCCCc1nnn[nH]1,Ki,2.5 nM
